Data on one compound can be found in ChEMBL document CHEMBL1123355, “Activity of N-methyl-alpha- and -beta-funaltrexamine at opioid receptors” (1986).

The structures appear in SMILES notation.

The species named for the experiment is Cavia porcellus. In words: Beta-Funaltrexamine antagonism of morphine agonism in the presence of compound was determined in Guinea pig ileum at concentration of 20 nM. The class given is functional. In short, it runs like this: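 Guinea pig ileum protection assay. The protector was added to the tissue 10 min before 20 nM β-FNA, which was applied for 30 min. The tissue was then washed 30 times with intermittent chasing by 500 nM naloxone. The result is the morphine IC50 in treated tissue divided by the morphine IC50 in control tissue of the same preparation, given with SE and n.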

In the case of `O=C1CC[C@@]2(O)[C@H]3Cc4ccc(O)c5c4[C@@]2(CCN3CC2CC2)[C@H]1O5` [NALTREXONE], the IC50 ratio was found to be 2.1.
